Reference: ChEMBL document CHEMBL1133729, “Design, synthesis, and structure-activity relationships of phthalimide-phenylpiperazines: a novel series of potent and selective alpha(1)(a)-adrenergic receptor antagonists” (J Med Chem, 2000)

Assays:
[1] = target: T1, Serotonin 1 (5-HT1) receptor (Rattus norvegicus, UniProt P28564+P30940+P19327+P28565); assay: Binding affinity towards central 5-hydroxytryptamine 1 receptor was determined in rat cerebral cortex using [3H]5-HT as radioligand; type: tissue-based
Method in brief: (§1)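 Rat cerebral cortex membranes incubated with [3H]5-HT for 10 min at 37 °C in 50 mM Tris-HCl, 150 mM NaCl, 5 mM EDTA, pH 7.4. Nonspecific binding defined with 10 μM 5-HT. Filtration, then liquid scintillation counting. Ki derived from IC50 by Cheng–Prusoff; mean of three independent experiments.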

[2] = target: Dihydropyridine-sensitive L-type Ca2+ channel (Rattus norvegicus, UniProt P22002+P27732+Q02485); assay: Inhibition of [3H]nitrendipine binding to Dihydropyridine-sensitive L-type [Ca2+] channel in rat cerebral cortex at 10 uM; type: tissue-based; details: probe [3H]nitrendipine
Method in brief: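 Rat cerebral cortex membranes as source of dihydropyridine-sensitive L-type Ca2+ channels; [3H]nitrendipine, 25 °C for 90 min, pH 7.4 Tris-HCl/NaCl/EDTA; 1 μM nifedipine for nonspecific binding. Percent inhibition at the single compound concentration given in each line; filtration, scintillation counting.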

Histamine H1 receptor = Histamine H1 receptor (Cavia porcellus, UniProt P31389); assay: Binding affinity towards histamine H1 receptor was determined in guinea pig brain using [3H]pyrilamine as radioligand
Chain of Histamine H1 receptor (P31389 whole entry): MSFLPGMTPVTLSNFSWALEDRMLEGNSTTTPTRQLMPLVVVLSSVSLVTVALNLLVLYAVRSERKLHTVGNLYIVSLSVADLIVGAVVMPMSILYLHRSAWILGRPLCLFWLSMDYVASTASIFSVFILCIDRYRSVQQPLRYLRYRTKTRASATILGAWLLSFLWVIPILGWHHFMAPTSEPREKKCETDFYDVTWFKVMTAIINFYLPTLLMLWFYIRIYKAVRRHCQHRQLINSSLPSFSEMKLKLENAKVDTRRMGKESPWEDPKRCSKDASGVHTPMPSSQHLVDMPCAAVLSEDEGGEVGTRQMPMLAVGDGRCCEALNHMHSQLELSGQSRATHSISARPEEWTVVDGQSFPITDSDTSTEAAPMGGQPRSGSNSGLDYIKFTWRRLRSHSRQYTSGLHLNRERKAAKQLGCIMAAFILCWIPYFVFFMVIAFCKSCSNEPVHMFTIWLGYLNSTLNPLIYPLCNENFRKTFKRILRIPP
Method in brief: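 Guinea pig brain membranes as source of central H1 receptors; [3H]pyrilamine, 25 °C for 60 min in 50 mM Tris-HCl, 150 mM NaCl, 5 mM EDTA, pH 7.4; nonspecific binding with 1 μM pyrilamine. Filtration, scintillation counting. Ki by Cheng–Prusoff from fitted IC50, mean ± SEM of three experiments.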

[3] = target: T2, 5-hydroxytryptamine receptor 1A (Homo sapiens, UniProt P08908); assay: Binding affinity towards recombinant human 5-hydroxytryptamine 1A receptor was determined using [3H]8-OH-DPAT as radioligand
T2 sequence (P08908 whole entry): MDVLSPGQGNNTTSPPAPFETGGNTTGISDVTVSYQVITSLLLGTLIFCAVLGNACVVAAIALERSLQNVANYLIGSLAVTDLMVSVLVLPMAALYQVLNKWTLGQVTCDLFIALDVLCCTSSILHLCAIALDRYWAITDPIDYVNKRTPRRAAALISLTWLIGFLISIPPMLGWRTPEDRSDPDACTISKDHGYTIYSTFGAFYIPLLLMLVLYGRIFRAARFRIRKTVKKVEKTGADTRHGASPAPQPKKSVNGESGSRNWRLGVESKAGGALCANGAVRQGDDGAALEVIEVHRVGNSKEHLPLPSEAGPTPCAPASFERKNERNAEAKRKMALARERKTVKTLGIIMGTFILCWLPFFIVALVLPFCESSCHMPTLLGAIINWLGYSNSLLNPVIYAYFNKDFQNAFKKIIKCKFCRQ
Method in brief: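 Human 5-HT1A receptor expressed in CHO cells, membranes used. [3H]8-OH-DPAT, 60 min at 25 °C in Tris-HCl/NaCl/EDTA buffer, pH 7.4. Metergoline (10 μM) gave nonspecific binding. Filtered, scintillation counted. Ki from IC50 (nonlinear regression) by Cheng–Prusoff, mean ± SEM of three independent experiments.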

[4] = target: Voltage-gated L-type calcium channel (Rattus norvegicus, UniProt P22002+Q02485+P27732); assay: Inhibition of [3H]nitrendipine binding to phenylalkylamine-sensitive [Ca2+] L-type channels in rat cerebral cortex; type: tissue-based
[5] = system: Alpha-1D/Alpha-1A adrenergic receptor (Homo sapiens); assay: Ratio of binding affinity towards Alpha1d to Alpha-1A
[6] = target: T3, D(4) dopamine receptor (Homo sapiens) (UniProt P21917); assay: Compound at 1 uM was tested for the inhibition of radioligand [3H]spiperone binding to recombinant human Dopamine receptor D4
T3 sequence (whole entry): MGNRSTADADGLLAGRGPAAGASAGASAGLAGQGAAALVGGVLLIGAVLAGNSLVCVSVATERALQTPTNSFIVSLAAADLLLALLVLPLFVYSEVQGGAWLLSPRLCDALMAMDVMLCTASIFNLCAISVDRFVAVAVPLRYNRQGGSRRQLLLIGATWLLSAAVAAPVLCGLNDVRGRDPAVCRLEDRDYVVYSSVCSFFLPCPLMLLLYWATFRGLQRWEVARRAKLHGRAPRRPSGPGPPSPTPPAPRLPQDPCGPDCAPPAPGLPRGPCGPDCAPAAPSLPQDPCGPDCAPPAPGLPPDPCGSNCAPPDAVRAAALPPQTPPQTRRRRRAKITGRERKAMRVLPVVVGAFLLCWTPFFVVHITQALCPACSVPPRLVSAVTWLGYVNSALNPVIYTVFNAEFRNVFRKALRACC
Method in brief: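 Recombinant human D4.7 in CHO cell membranes; [3H]spiperone for 120 min at 25 °C, pH 7.4 Tris-HCl/NaCl/EDTA; haloperidol (10 μM) for nonspecific binding. Compound at 1 μM, percent inhibition determined in duplicate; filtration, scintillation counting.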

[7] = target: T2, 5-hydroxytryptamine receptor 1A; assay: Binding affinity towards recombinant human Compound at 1 uM was tested for the inhibition of radioligand [3H]8-OH-DPAT binding to recombinant human 5-hydroxytryptamine 1A receptor was determined using [3H]8-OH-DPAT as radioligand
Method in brief: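 Recombinant human 5-HT1A receptor expressed in CHO cell membranes. [3H]8-OH-DPAT binding for 60 min at 25 °C in Tris/NaCl/EDTA buffer, pH 7.4. Nonspecific binding defined with 10 μM metergoline. Percent inhibition measured at 1 μM test compound in duplicate; filtration and scintillation counting.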

[8] = target: Alpha-2A adrenergic receptor (Homo sapiens, UniProt P08913); assay: Binding affinity towards recombinant human alpha-2A adrenergic receptor was determined using [3H]MK-912 as radioligand
Chain of Alpha-2A adrenergic receptor (P08913 whole entry): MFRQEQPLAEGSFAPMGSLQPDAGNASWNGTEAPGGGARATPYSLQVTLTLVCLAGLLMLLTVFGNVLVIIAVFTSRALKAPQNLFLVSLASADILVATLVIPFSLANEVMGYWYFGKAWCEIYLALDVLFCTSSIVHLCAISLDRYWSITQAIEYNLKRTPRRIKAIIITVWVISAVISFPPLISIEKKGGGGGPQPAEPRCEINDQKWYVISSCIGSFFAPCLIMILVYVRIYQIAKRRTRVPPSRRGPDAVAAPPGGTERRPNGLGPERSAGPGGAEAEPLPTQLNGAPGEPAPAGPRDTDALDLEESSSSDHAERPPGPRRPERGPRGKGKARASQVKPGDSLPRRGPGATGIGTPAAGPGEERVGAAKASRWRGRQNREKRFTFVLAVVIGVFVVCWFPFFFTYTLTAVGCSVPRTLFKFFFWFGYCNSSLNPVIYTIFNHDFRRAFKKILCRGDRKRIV
Method in brief: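 Membranes from CHO cells expressing recombinant human α2a receptor; competition with [3H]MK912, 60 min at 25 °C, in 50 mM Tris-HCl/150 mM NaCl/5 mM EDTA pH 7.4. Nonspecific binding defined with 10 μM WB4101. Filtration, washing, scintillation counting. IC50 by nonlinear regression, Ki via Cheng–Prusoff; mean ± SEM of three independent experiments.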

[9] = target: T1, Serotonin 1 (5-HT1) receptor; assay: Binding affinity towards 5-hydroxytryptamine 1 receptor was determined in rat cerebral cortex using [3H]5-HT as radioligand; type: tissue-based; method in brief: as §1

`CC(C)Oc1ccccc1N1CCN(C[C@@H](O)CNC(=O)c2ccc3c(c2)C(=O)N(c2ccc(N(C)C)cc2)C3=O)CC1` gave a Ki [1] of 773 nM, an inhibition at 10 µM [2] of 53% and a Ki (Histamine H1 receptor) of 38 nM. The Ki [3] was 15 nM and the Ki [4] was 760 nM.
With `Cc1ccc(N2C(=O)c3ccc(C(=O)NCCCN4CCN(c5ccccc5OC(C)C)CC4)cc3C2=O)cc1` the Ratio [5] was 231.
`Cc1ccc(N2C(=O)c3ccc(C(=O)NC[C@H](O)CN4CCN(c5ccccc5OC(C)C)CC4)cc3C2=O)cc1` was tested, and the inhibition [6] was 50%.
Work on `CCOc1ccccc1OCCN[C@H](C)Cc1ccc(OC)c(S(N)(=O)=O)c1` [TAMSULOSIN] yielded a Ki [7] of 0.79 nM, a Ki [8] of 63 nM and a Ki [9] of 944 nM.
